Experimental data published in ChEMBL document CHEMBL1147263, “New cinnamylphenols from Dalbergia species with cancer chemopreventive activity” (J Nat Prod, 2003).

Key:
[1] = Inhibition of 12-O-tetradecanoylphorbol-13-acetate-induced EBV-early antigen activation in human Raji cells assessed per 32 pmol TPA; format: cell-based, human gammaherpesvirus 4
How it was run: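 IC50 given as the mol ratio of compound to TPA giving 50% inhibition of EBV-EA activation versus the TPA-only control (32 pmol TPA = 100%). Raji cells were kept in RPMI 1640/10% FCS with 4 mM n-butyric acid and DMSO-dissolved compound at 10–1000 mol ratio, 48 h, 37 °C. EA-positive cells were counted blind, ≥500 per assay.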

Raji [2] = experiment: Inhibition of 12-O-tetradecanoylphorbol-13-acetate-induced EBV-early antigen activation in human Raji cells assessed as EA induction at 32 nmol relative to 12-O-tetradecanoylphorbol-13-acetate; format: cell-based; set-up: scale not given: the % may be the effect or the level left; settings: human gammaherpesvirus 4
How it was run: (§1)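 Raji cells at 10^6 cells/mL resuspended in RPMI 1640 + 10% FCS containing 4 mM n-butyric acid, 32 pmol TPA (20 ng/mL in DMSO) and test compound in DMSO. Incubated 48 h at 37 °C. EA-positive cells scored blind, ≥500 cells per assay. Reported as % EBV-EA activation ± SD relative to the TPA-only control (100%).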

Raji [3] = experiment: Inhibition of 12-O-tetradecanoylphorbol-13-acetate-induced EBV-early antigen activation in human Raji cells assessed as EA induction at 0.32 nmol relative to 12-O-tetradecanoylphorbol-13-acetate; format: cell-based; set-up: scale not given: the % may be the effect or the level left; settings: human gammaherpesvirus 4; how it was run: as §1
[4] = Cytotoxicity against human Raji cells assessed as cell viability at 16 nmol after 48 hrs by trypan blue staining method; format: cell-based; settings: read-out: Activity
How it was run: (§2)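 Raji cells grown to 10^6 cells/mL, pelleted and resuspended in RPMI 1640 + 10% FCS with 4 mM n-butyric acid, 32 pmol TPA (20 ng/mL) and test compound in DMSO (mol ratio to TPA 10–1000, i.e. 0.32–32 nmol). Incubated 48 h at 37 °C. Viability then counted on a hemocytometer with Trypan Blue. ≥60% survival required for valid EA readings.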

Raji [5] = experiment: Inhibition of 12-O-tetradecanoylphorbol-13-acetate-induced EBV-early antigen activation in human Raji cells assessed as EA induction at 16 nmol relative to 12-O-tetradecanoylphorbol-13-acetate; format: cell-based; set-up: scale not given: the % may be the effect or the level left; settings: human gammaherpesvirus 4; how it was run: as §1
[6] = Cytotoxicity against human Raji cells assessed as cell viability at 0.32 nmol after 48 hrs by trypan blue staining method; format: cell-based; settings: read-out: Activity; how it was run: as §2
[7] = Cytotoxicity against human Raji cells assessed as cell viability at 32 nmol after 48 hrs by trypan blue staining method; format: cell-based; settings: read-out: Activity; how it was run: as §2
[8] = Cytotoxicity against human Raji cells assessed as cell viability at 3.2 nmol after 48 hrs by trypan blue staining method; format: cell-based; settings: read-out: Activity; how it was run: as §2
Raji [9] = experiment: Inhibition of 12-O-tetradecanoylphorbol-13-acetate-induced EBV-early antigen activation in human Raji cells assessed as EA induction at 3.2 nmol relative to 12-O-tetradecanoylphorbol-13-acetate; format: cell-based; set-up: scale not given: the % may be the effect or the level left; settings: human gammaherpesvirus 4; how it was run: as §1

| IC50 [1] [molar ratio] | SMILES | Activity (Raji [2]) [%] | Activity (Raji [3]) [%] | viability at 48 h, 16 nmol [4] [%] | Activity (Raji [5]) [%] | viability at 48 h, 0.32 nmol [6] [%] | viability at 48 h, 32 nmol [7] [%] | viability at 48 h, 3.2 nmol [8] [%] | Activity (Raji [9]) [%] |
| --- | --- | --- | --- | --- | --- | --- | --- | --- | --- |
| 400 | CC1=C(/C=C/C(C)=C/C=C/C(C)=C/C=C/C=C(C)/C=C/C=C(C)/C=C/C2=C(C)CCCC2(C)C)C(C)(C)CCC1 [BETA CAROTENE] | 9.1 | 100 |  |  |  |  |  |  |
| 213 | COc1c(O)cccc1/C=C/Cc1ccc(O)c(OC)c1OC [DALBERATIN A] | 0 | 85.1 | > 80 | 18.5 | > 80 | 60 | > 80 | 63.6 |
| 303 | COc1ccc(O)c(/C=C/Cc2ccc(O)c(OC)c2OC)c1 [DALBERATIN B] | 0 | 91.7 | > 80 | 31.1 | > 80 | 70 | > 80 | 68.3 |
| 223 | COc1ccc(C/C=C/c2cccc(O)c2OC)c(OC)c1O [DALBERATIN C] | 0 | 86.7 | > 80 | 20.9 | > 80 | 60 | > 80 | 65 |
| 209 | COc1c(O)cccc1/C=C/Cc1ccc(O)c(O)c1OC [DALBERATIN E] | 0 | 82 | > 80 | 16.4 | > 80 | 70 | > 80 | 60.3 |
